Measured values published in ChEMBL document CHEMBL4330096, “Discovery of potent and selective 5-azaindazole inhibitors of leucine-rich repeat kinase 2 (LRRK2) - Part 1” (Bioorg Med Chem Lett, 2019).

What was measured:
[1] = molecular target: Serine/threonine-protein kinase PLK1 (Homo sapiens) (UniProt P53350); test: Inhibition of PLK1 (unknown origin) at 10 uM relative to control
How it was run: (§1)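 Single-concentration screen of each compound against a 59-protein-kinase panel, run at 10 µM or 1 µM. Activity relative to control is shown as a heat map across the panel.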

[2] = molecular target: Phosphorylase kinase (Homo sapiens) (UniProt P15735+P46020+P46019+Q93100+Q16816); test: Inhibition of PHK (unknown origin) at 10 uM relative to control; type: protein-complex assay; how it was run: as §1
[3] = molecular target: Casein kinase I (Homo sapiens) (UniProt Q9HCP0+P78368+P48730+P49674+P48729); test: Inhibition of CK1 (unknown origin) at 10 uM relative to control; type: protein assay
How it was run: (§2)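 Single-point screen of each compound against a panel of 59 protein kinases, at 1 or 10 μM. The panel data are also summarised as a rescaled geometric mean selectivity score.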

Homo sapiens [4] = species: Homo sapiens; test: Inhibition of PKA (unknown origin) at 10 uM relative to control; how it was run: as §1
[5] = molecular target: Maternal embryonic leucine zipper kinase (Homo sapiens) (UniProt Q14680); test: Inhibition of MELK (unknown origin) at 10 uM relative to control; how it was run: as §1
Sequence of Maternal embryonic leucine zipper kinase (Homo sapiens) (Q14680 whole entry, looked up): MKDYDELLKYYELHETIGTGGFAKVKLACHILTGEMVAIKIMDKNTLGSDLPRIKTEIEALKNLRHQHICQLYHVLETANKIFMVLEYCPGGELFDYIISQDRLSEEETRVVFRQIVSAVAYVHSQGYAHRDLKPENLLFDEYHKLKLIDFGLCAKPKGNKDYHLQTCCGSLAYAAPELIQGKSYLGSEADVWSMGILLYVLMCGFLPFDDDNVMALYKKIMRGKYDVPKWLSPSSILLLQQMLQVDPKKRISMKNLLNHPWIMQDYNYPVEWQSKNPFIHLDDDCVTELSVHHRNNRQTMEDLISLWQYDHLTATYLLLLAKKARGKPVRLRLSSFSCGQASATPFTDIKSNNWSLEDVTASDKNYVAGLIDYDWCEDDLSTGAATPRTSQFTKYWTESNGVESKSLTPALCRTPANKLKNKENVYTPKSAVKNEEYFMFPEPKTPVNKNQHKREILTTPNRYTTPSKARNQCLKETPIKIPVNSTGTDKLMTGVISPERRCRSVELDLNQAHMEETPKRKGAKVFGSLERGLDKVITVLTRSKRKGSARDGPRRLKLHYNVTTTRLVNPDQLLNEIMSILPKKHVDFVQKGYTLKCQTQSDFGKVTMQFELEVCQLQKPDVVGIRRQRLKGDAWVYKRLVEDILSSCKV

[6] = molecular target: T1, Serine/threonine-protein kinase Chk1 (Homo sapiens) (UniProt O14757); test: Inhibition of CHK1 (unknown origin) at 10 uM relative to control; how it was run: as §2
T1 sequence (whole entry): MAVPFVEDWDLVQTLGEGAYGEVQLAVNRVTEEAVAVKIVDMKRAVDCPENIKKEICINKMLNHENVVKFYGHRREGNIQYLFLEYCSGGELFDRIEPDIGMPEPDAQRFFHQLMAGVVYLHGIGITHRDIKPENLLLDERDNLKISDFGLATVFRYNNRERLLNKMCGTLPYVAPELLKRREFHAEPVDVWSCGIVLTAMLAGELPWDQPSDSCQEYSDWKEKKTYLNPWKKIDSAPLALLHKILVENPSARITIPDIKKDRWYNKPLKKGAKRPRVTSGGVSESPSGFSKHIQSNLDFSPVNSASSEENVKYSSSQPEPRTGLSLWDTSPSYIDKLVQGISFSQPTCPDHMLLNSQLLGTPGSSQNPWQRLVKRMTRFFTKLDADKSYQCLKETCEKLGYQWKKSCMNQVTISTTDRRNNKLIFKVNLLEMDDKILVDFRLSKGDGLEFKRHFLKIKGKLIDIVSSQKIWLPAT

[7] = molecular target: Tyrosine-protein kinase BTK (Homo sapiens) (UniProt Q06187); test: Inhibition of BTK (unknown origin) at 10 uM relative to control; how it was run: as §2
Sequence of Tyrosine-protein kinase BTK (Homo sapiens) (Q06187 whole entry): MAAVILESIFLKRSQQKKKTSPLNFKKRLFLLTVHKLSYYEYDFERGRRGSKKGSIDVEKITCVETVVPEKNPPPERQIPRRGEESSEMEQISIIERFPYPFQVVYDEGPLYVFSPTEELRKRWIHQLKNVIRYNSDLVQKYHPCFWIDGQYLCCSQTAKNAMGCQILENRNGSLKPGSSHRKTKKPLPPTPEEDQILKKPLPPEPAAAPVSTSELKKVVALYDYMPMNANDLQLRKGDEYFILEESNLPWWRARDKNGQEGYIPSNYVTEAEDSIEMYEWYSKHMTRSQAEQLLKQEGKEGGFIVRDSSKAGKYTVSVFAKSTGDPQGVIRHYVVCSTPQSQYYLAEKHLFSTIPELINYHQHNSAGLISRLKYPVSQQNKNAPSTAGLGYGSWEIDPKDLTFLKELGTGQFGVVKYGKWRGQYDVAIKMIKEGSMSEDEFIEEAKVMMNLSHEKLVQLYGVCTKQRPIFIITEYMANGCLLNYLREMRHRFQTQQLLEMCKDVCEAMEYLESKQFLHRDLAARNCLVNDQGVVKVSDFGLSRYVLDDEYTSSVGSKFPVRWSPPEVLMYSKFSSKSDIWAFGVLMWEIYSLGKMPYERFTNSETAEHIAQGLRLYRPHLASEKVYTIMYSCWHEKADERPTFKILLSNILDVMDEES

[8] = molecular target: T2, Inhibitor of nuclear factor kappa-B kinase subunit beta (Homo sapiens) (UniProt O14920); test: Inhibition of IKKb (unknown origin) at 10 uM relative to control; how it was run: as §2
T2 sequence (whole entry): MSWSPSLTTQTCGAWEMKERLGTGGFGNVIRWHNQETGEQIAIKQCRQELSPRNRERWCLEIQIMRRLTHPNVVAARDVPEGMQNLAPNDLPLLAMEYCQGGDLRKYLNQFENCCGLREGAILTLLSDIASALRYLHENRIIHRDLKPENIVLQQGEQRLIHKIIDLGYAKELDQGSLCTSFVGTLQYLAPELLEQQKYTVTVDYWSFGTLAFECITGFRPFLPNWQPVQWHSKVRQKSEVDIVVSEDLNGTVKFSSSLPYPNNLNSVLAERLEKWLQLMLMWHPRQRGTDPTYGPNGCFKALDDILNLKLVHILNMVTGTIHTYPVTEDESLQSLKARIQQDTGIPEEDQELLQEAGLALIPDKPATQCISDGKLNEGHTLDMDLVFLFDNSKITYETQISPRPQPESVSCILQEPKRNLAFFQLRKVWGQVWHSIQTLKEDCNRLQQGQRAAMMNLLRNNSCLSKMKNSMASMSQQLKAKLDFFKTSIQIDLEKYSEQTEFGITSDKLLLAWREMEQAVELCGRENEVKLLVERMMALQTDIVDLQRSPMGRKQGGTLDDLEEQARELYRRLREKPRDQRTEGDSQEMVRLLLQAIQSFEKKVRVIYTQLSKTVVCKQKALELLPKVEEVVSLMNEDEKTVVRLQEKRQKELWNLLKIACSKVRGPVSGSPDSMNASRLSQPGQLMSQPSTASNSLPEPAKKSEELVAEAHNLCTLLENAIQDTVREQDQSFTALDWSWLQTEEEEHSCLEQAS

[9] = molecular target: Dual specificity mitogen-activated protein kinase kinase 1 (Homo sapiens) (UniProt Q02750); test: Inhibition of MKK1 (unknown origin) at 10 uM relative to control; how it was run: as §1
Sequence of Dual specificity mitogen-activated protein kinase kinase 1 (Homo sapiens) (Q02750 whole entry): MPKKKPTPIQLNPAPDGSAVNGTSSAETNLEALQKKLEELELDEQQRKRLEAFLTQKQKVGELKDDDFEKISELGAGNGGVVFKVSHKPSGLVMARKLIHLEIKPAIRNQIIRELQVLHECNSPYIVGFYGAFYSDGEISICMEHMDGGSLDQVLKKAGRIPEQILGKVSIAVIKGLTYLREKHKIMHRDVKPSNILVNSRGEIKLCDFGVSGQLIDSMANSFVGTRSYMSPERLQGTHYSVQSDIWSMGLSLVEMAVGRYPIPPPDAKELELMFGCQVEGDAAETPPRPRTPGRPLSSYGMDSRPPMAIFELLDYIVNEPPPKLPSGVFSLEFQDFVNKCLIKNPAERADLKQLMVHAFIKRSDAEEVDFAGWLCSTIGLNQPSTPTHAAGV

[10] = molecular target: MAP kinase-interacting serine/threonine-protein kinase 2 (Homo sapiens) (UniProt Q9HBH9); test: Inhibition of MNK2 (unknown origin) at 10 uM relative to control; how it was run: as §1
Sequence of MAP kinase-interacting serine/threonine-protein kinase 2 (Homo sapiens) (Q9HBH9 whole entry, looked up): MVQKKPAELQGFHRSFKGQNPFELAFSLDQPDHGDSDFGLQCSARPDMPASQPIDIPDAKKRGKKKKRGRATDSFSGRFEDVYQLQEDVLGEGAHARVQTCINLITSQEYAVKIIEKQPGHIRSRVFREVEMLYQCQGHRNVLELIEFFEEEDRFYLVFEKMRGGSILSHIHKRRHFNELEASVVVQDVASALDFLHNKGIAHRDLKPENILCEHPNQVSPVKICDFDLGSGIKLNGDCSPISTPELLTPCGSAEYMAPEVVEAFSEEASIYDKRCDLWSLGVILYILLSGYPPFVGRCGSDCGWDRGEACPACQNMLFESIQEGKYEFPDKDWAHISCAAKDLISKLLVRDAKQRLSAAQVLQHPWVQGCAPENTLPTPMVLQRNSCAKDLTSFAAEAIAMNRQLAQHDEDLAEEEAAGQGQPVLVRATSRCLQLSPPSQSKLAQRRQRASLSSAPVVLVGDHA

[11] = molecular target: Mitogen-activated protein kinase 14 (Homo sapiens) (UniProt Q16539); test: Inhibition of p38a MAPK (unknown origin) at 10 uM relative to control
Sequence of Mitogen-activated protein kinase 14 (Homo sapiens) (Q16539 whole entry): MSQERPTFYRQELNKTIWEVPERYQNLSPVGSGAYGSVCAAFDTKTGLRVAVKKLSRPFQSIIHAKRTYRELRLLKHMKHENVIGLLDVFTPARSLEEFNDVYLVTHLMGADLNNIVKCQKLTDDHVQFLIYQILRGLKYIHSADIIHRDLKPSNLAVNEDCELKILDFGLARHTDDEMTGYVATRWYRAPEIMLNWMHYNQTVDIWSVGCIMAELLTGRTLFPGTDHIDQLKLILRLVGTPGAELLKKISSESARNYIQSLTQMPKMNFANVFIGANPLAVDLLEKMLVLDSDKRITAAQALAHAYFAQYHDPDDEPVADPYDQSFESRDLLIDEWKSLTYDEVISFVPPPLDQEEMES
How it was run: (§3)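 Single-concentration screen across a panel of 59 protein kinases, with each compound tested at one fixed concentration. The read-out is residual kinase activity relative to control. Panel results are also condensed into a rescaled geometric mean (RGM) selectivity score.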

Homo sapiens [12] = species: Homo sapiens; test: Inhibition of VEGFR (unknown origin) at 10 uM relative to control; how it was run: as §3
[13] = molecular target: Mitogen-activated protein kinase 9 (Homo sapiens) (UniProt P45984); test: Inhibition of JNK2 (unknown origin) at 10 uM relative to control; how it was run: as §2
Sequence of Mitogen-activated protein kinase 9 (Homo sapiens) (P45984 whole entry, looked up): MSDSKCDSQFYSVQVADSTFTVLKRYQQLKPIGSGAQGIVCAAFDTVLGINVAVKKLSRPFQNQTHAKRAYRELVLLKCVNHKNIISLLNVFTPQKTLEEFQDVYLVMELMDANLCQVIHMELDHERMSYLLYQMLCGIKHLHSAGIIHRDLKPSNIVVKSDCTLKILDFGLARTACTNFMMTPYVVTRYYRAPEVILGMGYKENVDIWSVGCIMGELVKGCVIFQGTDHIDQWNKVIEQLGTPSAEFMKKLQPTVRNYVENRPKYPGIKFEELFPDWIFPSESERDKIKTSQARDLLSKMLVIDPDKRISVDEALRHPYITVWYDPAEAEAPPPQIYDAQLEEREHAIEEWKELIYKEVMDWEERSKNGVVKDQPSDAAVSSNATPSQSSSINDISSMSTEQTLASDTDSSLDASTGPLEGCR

[14] = molecular target: Glycogen synthase kinase-3 beta (Homo sapiens) (UniProt P49841); test: Inhibition of GSK3b (unknown origin) at 10 uM relative to control; how it was run: as §2
Sequence of Glycogen synthase kinase-3 beta (Homo sapiens) (P49841 whole entry, looked up): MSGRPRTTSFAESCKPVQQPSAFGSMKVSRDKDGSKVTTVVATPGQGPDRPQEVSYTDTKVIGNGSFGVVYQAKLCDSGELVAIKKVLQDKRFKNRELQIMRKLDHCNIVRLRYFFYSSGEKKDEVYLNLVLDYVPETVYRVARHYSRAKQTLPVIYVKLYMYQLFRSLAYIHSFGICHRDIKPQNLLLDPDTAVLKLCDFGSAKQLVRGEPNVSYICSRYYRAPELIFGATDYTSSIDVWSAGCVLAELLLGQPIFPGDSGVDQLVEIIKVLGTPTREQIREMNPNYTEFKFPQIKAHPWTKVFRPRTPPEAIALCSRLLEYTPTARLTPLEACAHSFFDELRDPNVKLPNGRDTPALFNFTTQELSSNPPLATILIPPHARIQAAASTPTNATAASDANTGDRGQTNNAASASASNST

[15] = molecular target: Mitogen-activated protein kinase 3 (Homo sapiens) (UniProt P27361); test: Inhibition of ERK1 (unknown origin) at 10 uM relative to control; how it was run: as §2
Sequence of Mitogen-activated protein kinase 3 (Homo sapiens) (P27361 whole entry): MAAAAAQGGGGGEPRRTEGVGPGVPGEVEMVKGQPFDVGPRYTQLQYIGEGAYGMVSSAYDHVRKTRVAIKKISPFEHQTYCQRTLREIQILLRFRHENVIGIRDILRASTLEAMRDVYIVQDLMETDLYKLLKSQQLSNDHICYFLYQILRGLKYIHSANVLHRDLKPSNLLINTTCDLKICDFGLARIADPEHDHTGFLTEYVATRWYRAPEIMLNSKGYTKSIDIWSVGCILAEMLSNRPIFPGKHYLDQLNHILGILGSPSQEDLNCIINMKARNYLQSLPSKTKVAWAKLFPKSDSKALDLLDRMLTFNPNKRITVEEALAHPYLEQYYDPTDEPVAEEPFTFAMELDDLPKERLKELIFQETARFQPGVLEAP

[16] = molecular target: T3, Serine/threonine-protein kinase Nek2 (Homo sapiens) (UniProt P51955); test: Inhibition of NEK2a (unknown origin) at 10 uM relative to control; how it was run: as §1
T3 sequence (whole entry): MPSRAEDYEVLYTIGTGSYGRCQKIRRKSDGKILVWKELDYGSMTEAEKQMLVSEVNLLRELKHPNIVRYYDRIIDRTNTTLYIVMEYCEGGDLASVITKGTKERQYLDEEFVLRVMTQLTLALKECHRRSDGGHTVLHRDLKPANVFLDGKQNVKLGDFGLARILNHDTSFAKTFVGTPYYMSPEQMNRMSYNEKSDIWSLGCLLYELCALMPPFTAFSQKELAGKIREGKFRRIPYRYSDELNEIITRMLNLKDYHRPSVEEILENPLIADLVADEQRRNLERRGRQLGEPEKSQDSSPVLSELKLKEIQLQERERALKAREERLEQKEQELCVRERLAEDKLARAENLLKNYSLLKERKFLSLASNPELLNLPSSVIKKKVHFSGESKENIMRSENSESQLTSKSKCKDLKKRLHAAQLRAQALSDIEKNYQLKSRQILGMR

[17] = molecular target: Calcium/calmodulin-dependent protein kinase kinase 2 (Homo sapiens) (UniProt Q96RR4); test: Inhibition of CAMKKb (unknown origin) at 10 uM relative to control; how it was run: as §2
Sequence of Calcium/calmodulin-dependent protein kinase kinase 2 (Homo sapiens) (Q96RR4 2-588 limits assumed): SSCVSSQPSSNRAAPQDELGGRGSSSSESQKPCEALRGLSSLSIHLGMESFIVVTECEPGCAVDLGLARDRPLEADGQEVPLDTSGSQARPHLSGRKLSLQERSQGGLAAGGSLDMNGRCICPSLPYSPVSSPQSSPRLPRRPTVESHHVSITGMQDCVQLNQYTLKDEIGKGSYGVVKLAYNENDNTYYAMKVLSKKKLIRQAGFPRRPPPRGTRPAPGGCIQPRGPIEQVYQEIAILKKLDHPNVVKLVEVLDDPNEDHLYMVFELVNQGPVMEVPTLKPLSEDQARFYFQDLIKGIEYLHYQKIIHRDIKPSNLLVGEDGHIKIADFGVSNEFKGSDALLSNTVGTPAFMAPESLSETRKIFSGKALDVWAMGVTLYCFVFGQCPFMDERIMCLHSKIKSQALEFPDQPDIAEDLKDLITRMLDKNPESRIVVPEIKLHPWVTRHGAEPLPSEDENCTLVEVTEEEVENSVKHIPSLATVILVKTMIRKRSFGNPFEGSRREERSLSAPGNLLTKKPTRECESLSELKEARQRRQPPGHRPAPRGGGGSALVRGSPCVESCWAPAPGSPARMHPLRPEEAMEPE

Sequence of Serine/threonine-protein kinase PLK1 (Homo sapiens) (P53350 whole entry): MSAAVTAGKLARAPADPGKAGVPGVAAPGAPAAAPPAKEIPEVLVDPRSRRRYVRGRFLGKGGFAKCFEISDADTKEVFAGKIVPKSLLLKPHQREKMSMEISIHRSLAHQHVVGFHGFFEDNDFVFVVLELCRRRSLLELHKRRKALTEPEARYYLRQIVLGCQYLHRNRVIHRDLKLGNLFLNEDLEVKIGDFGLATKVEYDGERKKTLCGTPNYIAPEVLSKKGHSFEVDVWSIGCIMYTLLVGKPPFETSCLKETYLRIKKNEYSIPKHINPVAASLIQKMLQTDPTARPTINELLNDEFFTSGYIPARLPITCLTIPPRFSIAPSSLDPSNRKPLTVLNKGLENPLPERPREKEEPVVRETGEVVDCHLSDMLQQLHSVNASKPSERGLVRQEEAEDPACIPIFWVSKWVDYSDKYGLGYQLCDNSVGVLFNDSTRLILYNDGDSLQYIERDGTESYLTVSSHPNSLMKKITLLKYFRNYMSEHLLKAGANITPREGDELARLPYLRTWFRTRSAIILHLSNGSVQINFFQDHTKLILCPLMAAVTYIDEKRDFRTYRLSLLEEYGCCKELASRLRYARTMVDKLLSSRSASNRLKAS

| Compound | inhibition [1] [%] | inhibition [2] [%] | inhibition [3] [%] | inhibition (Homo sapiens [4]) [%] | inhibition [5] [%] | inhibition [6] [%] | inhibition [7] [%] | inhibition [8] [%] | inhibition [9] [%] | inhibition [10] [%] | inhibition [11] [%] | inhibition (Homo sapiens [12]) [%] | inhibition [13] [%] | inhibition [14] [%] | inhibition [15] [%] | inhibition [16] [%] | inhibition [17] [%] |
| --- | --- | --- | --- | --- | --- | --- | --- | --- | --- | --- | --- | --- | --- | --- | --- | --- | --- |
| Cc1n[nH]c2ccnc(Nc3ccccc3F)c12 | 72 | 45 | 46 | 9 | 83 | 43 | 26 | 49 | 57 | 24 | 10 | 67 | 54 | 53 | 69 | 2 | 36 |
| Cc1n[nH]c2ccnc(NC3CCCCC3)c12 | 34 | 60 | 27 | 49 | 91 | 0 | 70 | 29 | 57 | 8 | 9 | 43 | 41 | 23 | 40 | 0 | 46 |
| Cc1n[nH]c2ccnc(Nc3ccc4ncsc4c3)c12 |  |  | 77 |  |  | 13 | 10 |  |  |  | 0 |  | 49 |  |  |  |  |
| Cc1n[nH]c2ccnc(OC3CCCCC3)c12 | 53 | 82 | 86 | 93 | 95 | 27 | 40 | 35 | 96 | 37 | 0 | 76 | 66 | 73 | 48 | 0 | 72 |
